# Results from different studies.
# Compare with care: the assays were run in different laboratories.
# FLT3 D835V: Receptor-type tyrosine-protein kinase FLT3 (FLT3, Homo sapiens, UniProt P36888, D835V)
# FLT3 D835Y: Receptor-type tyrosine-protein kinase FLT3 (FLT3, Homo sapiens, UniProt P36888, D835Y)
# FLT3 R834Q: Receptor-type tyrosine-protein kinase FLT3 (FLT3, Homo sapiens, UniProt P36888, R834Q)
# FLT3 D835H: Receptor-type tyrosine-protein kinase FLT3 (FLT3, Homo sapiens, UniProt P36888, D835H)
# FLT3 N841I: Receptor-type tyrosine-protein kinase FLT3 (FLT3, Homo sapiens, UniProt P36888, N841I)
# FLT3 K663Q: Receptor-type tyrosine-protein kinase FLT3 (FLT3, Homo sapiens, UniProt P36888, K663Q)
# FLT3 autoinhibited: Receptor-type tyrosine-protein kinase FLT3, autoinhibited (FLT3, Homo sapiens, UniProt P36888)
Structure (SMILES),target,observed,method,concentration,remaining binding [%]
O=C(NCCCN1CCOCC1)c1ccc(Nc2nccc(-c3cc4ccccc4s3)n2)cc1,"Receptor-type tyrosine-protein kinase FLT3 (FLT3, Homo sapiens, UniProt P36888, F691L/ITD)",binding,competition with immobilised ligand,1 µM,37
CN([C@@H]1CCc2c(CC(=O)O)c3cc(S(C)(=O)=O)ccc3n2C1)S(=O)(=O)c1ccc(F)cc1,FLT3 D835V,cell-free assay,competition with immobilised ligand,1 µM,99
C[C@H]1CCN(c2nccc(-c3cnn4ncccc34)n2)C1,FLT3 D835Y,binding,,1 µM,81
O=c1nc(-c2ccccn2)sc2ccccc12,FLT3 R834Q,binding,competition with immobilised ligand,1 µM,100
CN(CCCC(F)(F)F)c1nccc(-c2cnn3ncccc23)n1,FLT3 R834Q,binding,,1 µM,100
COc1cnc(Nc2cccc(S(N)(=O)=O)c2)nc1N1CCN(c2ccccc2)CC1,FLT3 D835H,binding,competition with immobilised ligand,1 µM,94
C[C@@H](c1ccc(-n2cnc3c(N)ncnc32)cc1)N1CCc2nn(C)c(Cc3ccccc3)c2C1=O,FLT3 D835H,binding,competition with immobilised ligand,0.1 µM,94
O=C1NC(c2ccccn2)Sc2ccccc21 (centres unmarked),FLT3 D835Y,cell-free assay,competition with immobilised ligand,1 µM,86
N[C@H]1CCN(c2nccc(-c3cnn4ncccc34)n2)C1,FLT3 D835H,binding,,1 µM,92
O=C(NCCCN1CCOCC1)c1ccc(Nc2ncc(Cl)c(-c3ccc(Cl)s3)n2)cc1,FLT3 R834Q,binding,competition with immobilised ligand,1 µM,7.4
Nc1ncc2c(n1)-c1c([nH]c3ccc(C#CC4CC4)cc13)CCCC2,FLT3 D835H,binding,competition with immobilised ligand,1 µM,88
c1cncc(-c2cccc(Nc3nccc(NC4CCCCC4)n3)c2)c1,"Receptor-type tyrosine-protein kinase FLT3 (FLT3, Homo sapiens, UniProt P36888)",binding,competition with immobilised ligand,10 µM,0.35
Cc1cnn2ncc(-c3ccnc(N(C)C)n3)c2c1,FLT3 D835V,binding,,1 µM,66
O=C(Nc1c[nH]nc1C(=O)NC1CCNCC1)c1cc(F)cc(F)c1,FLT3 D835H,binding,competition with immobilised ligand,1 µM,100
O=C(c1ccc(Nc2ncc(Cl)c(-c3cc4ccccc4s3)n2)cc1)N1CCC(N2CCCC2)CC1,FLT3 N841I,binding,competition with immobilised ligand,1 µM,0
CN(C)c1ncc(F)c(-c2cnn3ncccc23)n1,FLT3 K663Q,binding,,1 µM,100
CCS(=O)(=O)c1cc2cc(C[C@@](O)(CC(C)(C)c3ccc(F)cc3C(N)=O)C(F)(F)F)[nH]c2cn1,FLT3 D835Y,cell-free assay,competition with immobilised ligand,1 µM,99
COc1cnc(Nc2cccc(S(N)(=O)=O)c2)nc1N1CCN(c2ccccc2)C(=O)C1,FLT3 R834Q,binding,competition with immobilised ligand,1 µM,77
CN(C)c1ncnc(-c2ccc3nc(Nc4cc(CN5CCN(C(=O)CC(F)(F)F)CC5)ccn4)[nH]c3c2)c1Cl,FLT3 D835Y,cell-free assay,competition with immobilised ligand,1 µM,38
O=C(c1ccc(Nc2ncc(Cl)c(-c3ccc(Cl)s3)n2)cc1)N1CCC(N2CCCC2)CC1,FLT3 R834Q,binding,competition with immobilised ligand,1 µM,5.3
CCc1ccccc1C(=O)Nc1n[nH]c2c(C)c(F)c(C3C(C#N)=C(C)N(C)C(C)=C3C#N)cc12,FLT3 autoinhibited,cell-free assay,competition with immobilised ligand,1 µM,88
F[C@@H]1CCN(c2nccc(-c3cnn4ncccc34)n2)C1,FLT3 D835Y,binding,,1 µM,61
C=CC(=O)N1CCC(C(=O)NCC(=O)N2CCN(c3nc(-c4cnc(N)nc4C(F)F)nc(N4CCOCC4)n3)CC2)CC1,FLT3 N841I,binding,competition with immobilised ligand,1 µM,100
Cn1nc(C(=O)NCc2ccc(C(=O)O)cc2)cc1-c1ccc2[nH]ccc2c1,FLT3 N841I,cell-free assay,competition with immobilised ligand,0.1 µM,100
COc1ncc2cc3ccccc3nc2c1C#N,FLT3 K663Q,cell-free assay,competition with immobilised ligand,5 µM,97
O=C(NCC1CCOCC1)c1n[nH]cc1NC(=O)c1c(F)cccc1F,FLT3 autoinhibited,binding,competition with immobilised ligand,1 µM,78
O=C(c1ccc(Nc2nccc(-c3cc4ccccc4s3)n2)cc1)N1CCC(N2CCCC2)CC1,FLT3 autoinhibited,binding,competition with immobilised ligand,1 µM,64
CO[C@H]1CC[C@H](CNc2ccc(S(=O)(=O)NC(=O)c3ccc(N4CCN(CC5=C(c6ccc(Cl)cc6)CC(C)(C)CC5)CC4)cc3Oc3cnc4[nH]ccc4c3)cc2[N+](=O)[O-])CC1,FLT3 D835V,cell-free assay,competition with immobilised ligand,1 µM,100
CNC(=O)[C@@H]1CC[C@@H](n2c(-c3ccc4cnccc4c3)nc3ccc(C(=O)NCc4cccc(C(N)=O)c4)cc32)C1,FLT3 autoinhibited,binding,competition with immobilised ligand,1 µM,91
